This is a sample that favours compounds with a hit; in the whole collection about 2.5% have one here.
SENP1 FRET inh: human SENP1 catalytic domain inhibitors, primary screen, biochemical, FRET, uHTS; hit rate 0.21% among 360,000; Sentrin-specific protease 1 (Homo sapiens), Q9P0U3; AID 624204, 2012; inhibition, % at 10 µM; recombinant SENP1 catalytic domain, CyPet-SUMO1-YPet FRET cleavage;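 active = inhibition at least 30% at 10 µM, raw YFP signal under a set limit, fluorescence ratio 0.5 to 1.5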;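 note: 0% = enzyme with DMSO and 100% = no enzyme wells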
Target sequence (Q9P0U3 419-644 limits assumed): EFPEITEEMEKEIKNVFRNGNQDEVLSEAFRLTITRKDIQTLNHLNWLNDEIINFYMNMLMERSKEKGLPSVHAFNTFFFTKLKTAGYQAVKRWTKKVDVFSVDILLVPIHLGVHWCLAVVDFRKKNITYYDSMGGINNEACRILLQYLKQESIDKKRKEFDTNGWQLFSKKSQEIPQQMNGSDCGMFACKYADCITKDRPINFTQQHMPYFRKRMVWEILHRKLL
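system = hSENP1 catalytic domain, recombinant | reagent = SFCypet-SUMO1-SFYpet substrate at 25 nM | doses = one dose per compound, 10 µM, 0.5% DMSO | incubation = enzyme reaction for 50 min at room temperature, dark | measured by = FRET, CFP and YFP emission | controls = no-enzyme low, enzyme-DMSO high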
SENP6 inh: SENP6 protease inhibitors, primary screen, biochemical, luminescence, uHTS. Sentrin-specific protease 6 (Homo sapiens), Q9GZR1. inhibition, % at 10 µM. hit rate 1.8% among 330,000. AID 2599, 2010. Recombinant SENP6 catalytic domain, aminoluciferin luminescence;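 active = inhibition above about 50% at the single tested dose, limit read from the data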;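 note: plate controls were DMSO wells with enzyme for no effect and DMSO wells lacking enzyme for full effect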
Target sequence (Q9GZR1 628-1112 limits assumed): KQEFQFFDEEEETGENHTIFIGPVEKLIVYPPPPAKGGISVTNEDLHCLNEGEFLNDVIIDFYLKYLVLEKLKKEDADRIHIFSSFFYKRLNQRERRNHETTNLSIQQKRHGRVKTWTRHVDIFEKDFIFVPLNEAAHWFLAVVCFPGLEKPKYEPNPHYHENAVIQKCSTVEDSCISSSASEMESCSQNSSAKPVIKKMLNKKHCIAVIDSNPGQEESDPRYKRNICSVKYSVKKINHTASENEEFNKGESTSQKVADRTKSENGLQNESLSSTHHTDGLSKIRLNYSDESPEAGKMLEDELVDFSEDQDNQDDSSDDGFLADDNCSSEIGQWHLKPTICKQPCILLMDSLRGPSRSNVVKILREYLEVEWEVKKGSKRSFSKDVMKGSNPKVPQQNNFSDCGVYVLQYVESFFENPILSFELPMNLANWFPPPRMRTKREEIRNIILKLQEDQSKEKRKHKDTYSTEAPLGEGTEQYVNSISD
SENP8 block-1: human SENP8 protease inhibitors, primary screen, biochemical, fluorescence, Nedd8 protein substrate, uHTS. Sentrin-specific protease 8 (Homo sapiens), Q96LD8. recombinant SENP8. inhibition, % at 20 µM. hit rate 0.64% among 360,000; in the data active = inhibition mostly above about 40%, no sharp cut-off; inactive = mostly below about 27%
SENP8 block-2: SENP8 protease inhibitors, primary screen, biochemical, luminescence | purified SENP8, Z-RLRGG-aminoluciferin cleavage | hit rate 1.2% among 330,000 | Sentrin-specific protease 8 (Homo sapiens), Q96LD8 | AID 2540, 2010 | inhibition, % at 10 µM; in the data active = inhibition above about 50%
SENP7 inh: SENP7 protease inhibitors, primary screen, biochemical, luminescence, uHTS. AID 434973, 2010. hit rate 1.5% among 330,000. inhibition, % at 5 µM. recombinant SENP7, Z-RLRGG-aminoluciferin luminescence, 40 min;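 active = inhibition above about 50% at the single test dose, limit read from the data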;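 note: plate controls were DMSO with enzyme for no effect and no enzyme buffer wells for full effect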
SENP8 conf: SENP8 protease inhibitors, retest, confirmation, biochemical, luminescence, single concentration; shares compounds with SENP7 inh; Recombinant SENP8, Z-RLRGG-aminoluciferin luminescence, 60 min; inhibition, % at 12.5 µM; hit rate 40% among 6,200; AID 488912, 2010;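 active = mean inhibition across replicates above about 50%, limit read from the data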
SENP6 confirm: SENP6 protease inhibitors, confirmation, biochemical, luminescence, single concentration | shares compounds with SENP7 inh | recombinant SENP6, Z-RLRGG-aminoluciferin luminescence | inhibition, % at 12.5 µM | hit rate 58% among 6,200 | AID 488915, 2010
SENP7 conf: SENP7 protease inhibitors, retest, confirmation, biochemical, luminescence, single concentration. recombinant SENP7, Z-RLRGG-aminoluciferin luminescence, 40 min. hit rate 69% among 6,200. inhibition, % at 12.5 µM. shares compounds with SENP7 inh. AID 488917, 2010
Casp3 select: caspase-3 protease inhibitors, confirmation, selectivity assay for SENP inhibitor project, biochemical, single concentration; hit rate 60% among 6,200; purified caspase-3, Z-DEVD-aminoluciferin luminescence, 60 min; shares compounds with SENP7 inh; inhibition, % at 12.5 µM;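 active = mean inhibition above about 50%, limit read from the data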;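 note: plate controls were enzyme with DMSO for no effect and wells without caspase-3 for full effect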
Luc interf: luminescence interference (SENP counter-screen). shares compounds with SENP7 inh. AID 488919. hit rate 39% among 6,200. inhibition, % at 12.5 µM. Pre-incubated SENP8/Z-RLRGG-aminoluciferin, luciferase luminescence interference;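 active = mean inhibition above about 50% when retested at one dose, limit read from the data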;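 note: plate controls were DMSO wells with completed reaction for no effect and substrate without enzyme for full effect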
The depositor's hits bear a star; . = no result shown.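 Rule for the calls, unless noted: active = mean inhibition above about 50% in the one-dose retest (limit read from the data); inactive = the rest.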

SMILES	SENP1 FRET inh	SENP6 inh	SENP8 block-1	SENP8 block-2	SENP7 inh	SENP8 conf	SENP6 confirm	SENP7 conf	Casp3 select	Luc interf
CC1CCN(S(=O)(=O)c2ccc(NN=C(C#N)C#N)cc2)CC1	.	-12.3	.	-9.6	-6.5	.	.	.	.	.
CN1C(=O)/C(=C\c2ccc(N3CCCCC3)o2)C(=O)NC1=S	87.8*	-22.4	16.6	-5.1	14.5	.	.	.	.	.
O=c1[nH]c(=O)n(CCc2ccccc2)c(O)c1C=NCc1ccc2c(c1)OCO2	-11.4	-8.2	-10.0	0.8	-1.8	.	.	.	.	.
CN(C(=O)Oc1ccc(C(=O)c2ccc(Cl)cc2)cc1)c1ccccc1	-0.8	4.7	17.2	-1.2	1.5	.	.	.	.	.
N#CC(C#N)=NNc1ccc(S(N)(=O)=O)cc1	3.0	4.9	43.5*	-4.4	2.8	.	.	.	.	.
O=P(/C=C1\OCc2ccccc21)(Oc1ccccc1)Oc1ccccc1	-0.2	.	4.4	.	.	.	.	.	.	.
c1ccc(N2[C@@H]3CC[C@H]2c2ccccc2C3)cc1	2.8	.	-0.1	.	.	.	.	.	.	.
Cc1ccsc1C(=O)C1CCCN(Cc2cc(C(C)C)n[nH]2)C1 (stereo unspecified)	1.4	13.4	7.6	0.4	1.8	.	.	.	.	.
CCCNC1=C(C)C(=O)C2=C(C1=O)C(COC(N)=O)[C@]1(OC)C3NC3CN21 (stereo partly specified)	-2.1	65.8*	32.1	37.6	29.1	-9.8	-5.3	-7.5	-2.9	-8.6
Nc1c2c(nc3sc4c(c13)CCCC4)CCCC2	-1.6	15.6	-10.0	9.2	14.7	.	.	.	.	.
Cc1cccc(N/N=C/c2c(O)[nH]c(=S)[nH]c2=O)c1	3.1	35.2	19.8	83.7*	1.1	93.9*	94.5*	100.9*	96.4*	58.4*
CN1C(=O)C(=Cc2ccccc2OCc2ccc(Cl)cc2)C(=O)N(C)C1=O	-1.0	75.1*	9.9	44.2	63.8*	44.0	57.2*	76.2*	51.9*	69.8*
Cc1cc(C=C2C(=O)N(C)C(=S)N(C)C2=O)c(C)n1C1CCCCC1	37.3	4.0	41.2*	-2.7	-2.5	.	.	.	.	.
Cc1cc(C=C2C(=O)NC(=S)NC2=O)c(C)n1C1CCCC1	-1.4	-6.6	8.9	1.4	1.9	.	.	.	.	.
CN(C)C(=O)Oc1ccc(OC(=O)c2ccccc2)cc1	0.5	90.0*	10.6	80.7*	5.0	64.9*	89.3*	98.2*	92.5*	50.9*
COc1ccc(Cc2nccc3cc(OC)c(OC)cc23)cc1OC	1.2	63.9*	55.4*	27.0	45.3	4.9	22.8	2.2	-1.8	-11.2
COc1c(C)cc(C(=O)C2CCCN(Cc3ccccn3)C2)cc1C (stereo unspecified)	-3.5	-6.3	-5.6	3.8	5.5	.	.	.	.	.
COc1ccc(OC)c(N2C(=O)/C(=C/c3ccco3)C(=O)NC2=S)c1	.	-43.1	.	22.5	-0.4	.	.	.	.	.
CC(=NCC1CCCO1)c1c(O)n(-c2ccccc2C)c(=O)[nH]c1=O (stereo unspecified)	1.5	-2.6	0.0	-5.6	9.5	.	.	.	.	.
O=c1c2ccccc2nc(-c2ccccc2)n1-c1ccccc1	2.9	-0.1	4.5	5.4	-5.3	.	.	.	.	.
CCOC(=O)c1cccc(C2=C(CNC(=O)c3nccs3)[C@H]3CC[C@@H](C2)N3Cc2ccccc2)c1	-0.7	.	4.8	.	.	.	.	.	.	.
Clc1ccccc1Nc1ncnc(-n2cccc2)n1	-0.1	81.5*	23.8	64.0*	71.6*	67.1*	68.0*	91.1*	59.6*	48.0
COc1ccc(N/N=C/c2c(O)n(-c3cccc(C)c3)c(=O)[nH]c2=O)cc1	6.6	-7.3	0.9	-2.8	-1.2	.	.	.	.	.
CN1CC=C(/C=C/c2ccc(-c3ccccc3)cc2)CC1	.	85.9*	.	75.6*	81.5*	71.6*	87.6*	97.3*	87.7*	71.7*
COC(=O)C1=C(c2cccc(C#N)c2)C[C@@H]2CC[C@H]1N2C(=O)N1CCC(C)CC1	3.6	21.2	12.8	1.3	7.3	.	.	.	.	.
SMILES	SENP1 FRET inh	SENP6 inh	SENP8 block-1	SENP8 block-2	SENP7 inh	SENP8 conf	SENP6 confirm	SENP7 conf	Casp3 select	Luc interf
COC(=O)C1=C(c2cccc(OCc3ccccc3)c2)C[C@@H]2CC[C@H]1N2C(=O)NCCc1ccc(F)cc1	0.7	-15.5	14.4	-5.8	1.2	.	.	.	.	.
CN1C(=O)/C(=C/c2ccc(N3CCCCCC3)o2)C(=O)NC1=S	81.4*	-31.6	14.8	4.9	11.0	.	.	.	.	.
Nc1c2c(nc3sc4c(c13)CCCC4)CCCCC2	-1.3	81.0*	13.3	69.3*	71.7*	17.3	19.3	47.0	50.1*	9.2
CCC(COC(=O)NC)NC(=O)Oc1cccc(C)c1 (stereo unspecified)	2.5	-10.8	18.2	-5.6	-9.7	.	.	.	.	.
COc1ccc(CCNC(C)CCc2ccc(OC)cc2)cc1 (stereo unspecified)	2.3	-10.8	20.3	-10.8	7.4	.	.	.	.	.
O=C(Nc1ccc(Cl)c(Cl)c1)c1ccco1	1.8	56.5*	9.7	51.2*	38.5	59.6*	57.6*	85.0*	48.1	48.3
CN(C)c1ccccc1	3.1	.	2.2	.	.	.	.	.	.	.
CCCc1c(C)nc(-c2ccc(C)cc2)nc1OC(=O)N(C)C	1.3	-13.8	6.8	-6.5	15.2	.	.	.	.	.
CSCCC(N=Cc1c(O)n(-c2ccc(Cl)cc2)c(=O)[nH]c1=O)C(=O)OC(C)(C)C (stereo unspecified)	1.1	-2.2	13.3	1.4	5.8	.	.	.	.	.
Cc1cccc(N=Nc2ccc(N(C)C)cc2)c1	4.1	90.2*	16.2	84.3*	87.1*	-24.4	82.7*	18.6	20.4	19.5
C=CCN1C(=O)/C(=C\c2ccc(N3CCOCC3)o2)C(=O)NC1=S	40.0*	-14.7	26.7	-3.3	3.3	.	.	.	.	.
O=c1c2ccccc2[se]n1-c1ccccc1	-1.1	72.2*	-10.7	61.2*	57.9*	.	.	.	.	.
O=c1c2ccccc2nc(/C=C/c2ccccc2O)n1-c1ccccc1O	49.2*	2.8	-147.1	-2.3	-1.8	.	.	.	.	.
CNC(=O)Oc1cccc(-c2cn3cc(Cl)ccc3n2)c1	-0.5	85.3*	-271.6	83.2*	83.2*	92.4*	94.7*	101.7*	94.8*	92.0*
COc1ccc(/C=C/C2=CCN(C)CC2)cc1	-12.1	10.7	-13.4	-1.6	-1.7	.	.	.	.	.

Screens deposited in PubChem BioAssay by Sanford-Burnham Center for Chemical Genomics.
